Results: ChEMBL document CHEMBL1126276, “Synthesis and antimalarial properties of 1-imino derivatives of 7-chloro-3-substituted-3,4-dihydro-1,9(2H,10H)-acridinediones and related structures” (J Med Chem, 1992)

Key:
Plasmodium berghei [1] = test: (§1) Antimalarial activity in Plasmodium berghei infected mice (Mus musculus) after 40 mg/kg subcutaneous dose; type: functional
Procedure, shortened: (§2)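 Normal drug-sensitive P. berghei strain in mice. Compound dissolved or suspended in sesame or peanut oil, given parenterally as a single subcutaneous dose 72 h postinfection.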

Plasmodium berghei [2] = test: Antimalarial activity in Plasmodium berghei infected mice (Mus musculus) after subcutaneous 640 mg/kg dose; type: functional; procedure, shortened: as §2
Plasmodium berghei [3] = test: (§3) Antimalarial activity in Plasmodium berghei infected mice (Mus musculus) after 80 mg/kg subcutaneous dose; type: functional
Procedure, shortened: (§4)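 […] in mice infected with a normal drug-sensitive P. berghei strain. Compound dissolved or suspended in sesame or peanut oil, given as a single subcutaneous dose 72 h postinfection.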

Plasmodium berghei [4] = test: Antimalarial activity was measured against mice (Mus musculus) infected with Plasmodium berghei by subcutaneous administration of 640 mg/kg dose; type: organism-based; design: dose 640 mg/kg, route subcutaneous; settings: in vivo, sc; procedure, shortened: as §4
Plasmodium berghei [5] = test: (§5) Antimalarial activity in Plasmodium berghei infected mice (Mus musculus) after 20 mg/kg subcutaneous dose; type: functional; procedure, shortened: as §4
Plasmodium berghei [6] = test: as §1; type: functional; procedure, shortened: as §4; remark: listed apart in the source
Plasmodium berghei [7] = test: Antimalarial activity in Plasmodium berghei infected mice (Mus musculus) after 320 mg/kg subcutaneous dose; type: functional; procedure, shortened: as §4
Plasmodium berghei [8] = test: Antimalarial activity in Plasmodium berghei infected mice (Mus musculus) after subcutaneous 160 mg/kg dose; type: functional; procedure, shortened: as §2
Plasmodium berghei [9] = test: Antimalarial activity in Plasmodium berghei infected mice (Mus musculus) after subcutaneous 320 mg/kg dose; type: functional; procedure, shortened: as §2
Plasmodium berghei [10] = test: Antimalarial activity in Plasmodium berghei infected mice (Mus musculus) after 160 mg/kg subcutaneous dose; type: functional; procedure, shortened: as §4
Plasmodium berghei [11] = test: as §3; type: functional; procedure, shortened: as §2; remark: listed apart in the source
Plasmodium berghei [12] = test: as §5; type: functional; procedure, shortened: as §2; remark: listed apart in the source
Plasmodium berghei [13] = test: Antimalarial activity Plasmodium berghei infected mice (Mus musculus) after 640 mg/kg subcutaneous dose; type: functional; procedure, shortened: as §4

| Structure (SMILES) | No. of cured mice (Plasmodium berghei [1]; 40 mg/kg) | No. of cured mice (Plasmodium berghei [2]) | Delta mean survival time (Plasmodium berghei [3]; 80 mg/kg) | No. of toxic deaths (Plasmodium berghei [4]) | Delta mean survival time (Plasmodium berghei [5]; 20 mg/kg) | Delta mean survival time (Plasmodium berghei [6]; 40 mg/kg) | Delta mean survival time (Plasmodium berghei [7]) | No. of cured mice (Plasmodium berghei [8]) | No. of cured mice (Plasmodium berghei [1]) | No. of cured mice (Plasmodium berghei [9]) | Delta mean survival time (Plasmodium berghei [10]) | No. of cured mice (Plasmodium berghei [11]) | Delta mean survival time (Plasmodium berghei [3]) | Delta mean survival time (Plasmodium berghei [5]) | Delta mean survival time (Plasmodium berghei [6]) | No. of cured mice (Plasmodium berghei [12]) | Delta mean survival time (Plasmodium berghei [13]) |
| --- | --- | --- | --- | --- | --- | --- | --- | --- | --- | --- | --- | --- | --- | --- | --- | --- | --- |
| CC1/C(=N\CCCN(C)C)c2c(nc3ccc(Cl)cc3c2O)CC1c1ccc(Cl)c(Cl)c1 (stereo in doubt) | 4 | 4 | 10.7 | 1 | 7.8 | 21 | – | – | – | – | – | – | – | – | – | – | – |
| CC(C)CN(CC/N=C1\CC(c2ccc(Cl)c(Cl)c2)Cc2c1c(=O)c1cc(Cl)ccc1n2O)CC(C)C (stereo unspecified) | – | 5 | – | – | – | – | 13 | 2 | 1 | 1 | 9.7 | 1 | 6.3 | 3.6 | 5.3 | – | – |
| CC1C(=O)c2c(n(O)c3ccc(Cl)cc3c2=O)CC1c1ccc(Cl)cc1Cl (stereo unspecified) | – | 5 | – | – | – | – | – | 5 | 5 | 5 | – | 5 | – | 10.7 | – | 2 | – |
| CCN(CC)CCCC(C)/N=C1\CC(c2ccc(Cl)cc2Cl)Cc2nc3ccc(Cl)cc3c(O)c21 (stereo unspecified) | – | 5 | – | – | – | – | – | 5 | 4 | 5 | – | 5 | – | 10.2 | 13.7 | 3 | – |
| O=c1c2c(n(O)c3ccc(Cl)cc13)CC(c1ccc(C(F)(F)F)cc1)C/C2=N\CCCN1CCCCC1 (stereo unspecified) | – | 1 | – | 4 | – | – | – | 5 | 3 | 5 | – | 3 | 12 | 8.5 | 10 | – | – |
| CCN(CC)CCCC/N=C1\CC(c2ccc(C(F)(F)F)cc2)Cc2nc3ccc(Cl)cc3c(O)c21 (stereo unspecified) | – | 5 | – | – | – | – | – | 5 | 4 | 5 | – | 5 | – | 18.6 | 13.6 | 2 | – |
| CCCCCCC/N=C1\CC(c2ccc(C(F)(F)F)cc2)Cc2c1c(=O)c1cc(Cl)ccc1n2O (stereo unspecified) | – | 4 | – | 1 | – | – | 14.7 | 5 | – | 3 | – | 5 | – | – | 4.3 | – | – |
| N=C1CC(c2ccc(C(F)(F)F)cc2)Cc2nc3ccc(Cl)cc3c(O)c21 (stereo unspecified) | – | 5 | – | – | – | – | – | 5 | 5 | 5 | – | 5 | – | 11.2 | – | 1 | – |
| CN(C)CCC/N=C1\CC(c2ccc(C(F)(F)F)cc2)Cc2nc3ccc(I)cc3c(O)c21 (stereo unspecified) | – | 1 | – | 1 | – | – | – | 2 | – | – | 7.3 | – | – | – | 3 | – | 14 |
| O=C1CC(c2ccc(C(F)(F)F)cc2)Cc2nc3ccc(Cl)cc3c(O)c21 (stereo unspecified) | – | 5 | – | – | – | – | – | 5 | 2 | 5 | – | 4 | 9.4 | 8.9 | 9.9 | 1 | – |
| O=C1CC(c2ccc(C(F)(F)F)cc2)Cc2c1c(=O)c1cc(Cl)ccc1n2Cc1ccccc1 (stereo unspecified) | – | – | – | 1 | – | – | – | – | – | – | 0 | – | – | – | 0.2 | – | 0.3 |
| CN(C)CCC/N=C1/c2c([nH]c3ccc(Cl)cc3c2=O)CC(c2ccc(Cl)c(Cl)c2)C1Cc1ccccc1 (stereo unspecified) | – | – | – | 5 | – | – | 7.7 | – | – | – | 6.1 | – | 0.7 | -0.1 | 0.5 | – | – |
| CC1C(=O)c2c(n(O)c3ccc(Cl)cc3c2=O)CC1c1ccc(Cl)c(Cl)c1 (stereo unspecified) | – | 5 | – | – | – | – | – | 5 | 4 | 5 | – | 5 | – | 7.6 | 9.6 | 3 | – |
| OCCNCC/N=C1\CC(c2ccc(Cl)cc2Cl)Cc2nc3ccc(Cl)cc3c(O)c21 (stereo unspecified) | – | 5 | – | – | – | – | – | 5 | 5 | 5 | – | 5 | – | – | – | 5 | – |
| COc1cc(C2C/C(=N\CCCN3CCCCC3)c3c(n(O)c4ccc(Cl)cc4c3=O)C2)cc(OC)c1OC (stereo unspecified) | – | – | – | 1 | – | – | – | – | – | – | 1.4 | – | – | – | 0.3 | – | 4.5 |
| CN(C)CCC/N=C1\CC2(CCCCC2)Cc2nc3ccc(Cl)cc3c(O)c21 | – | – | – | 1 | – | – | – | – | – | – | 0 | – | – | – | 0.6 | – | 0.4 |
| O=C1CC(c2ccc(Cl)cc2Cl)Cc2c1c(=O)c1cc(Cl)ccc1n2O (stereo unspecified) | – | 5 | – | – | – | – | – | 5 | 5 | 5 | – | 5 | – | 1.9 | – | 2 | – |
| CSc1ccc(C2C/C(=N\CCCN(C)C)c3c(nc4ccc(Cl)cc4c3O)C2)cc1 (stereo unspecified) | – | 4 | – | 1 | – | – | 12.8 | 1 | – | 3 | 9.8 | 1 | 4 | 2.8 | 3.4 | – | – |
| COc1ccccc1C1CC(=O)c2c(n(O)c3ccc(Cl)cc3c2=O)C1 (stereo unspecified) | – | – | – | 3 | – | – | 2.2 | – | – | – | – | – | 1.8 | 0.8 | 2.2 | – | – |
| O=c1c2c(n(O)c3ccc(Cl)cc13)CC(c1cccc(C(F)(F)F)c1)C/C2=N\CCN1CCCC1 (stereo unspecified) | – | 4 | – | 1 | – | – | – | 4 | – | 5 | 9.6 | – | 8 | – | 6.6 | – | – |
| CCN(CC)CC(C)(C)C/N=C1\CC(c2ccc(Cl)c(Cl)c2)Cc2c1c(=O)c1cc(Cl)ccc1n2O (stereo unspecified) | – | 5 | – | – | – | – | 13.6 | 4 | 1 | 4 | 14.6 | 2 | 10.3 | 4 | 9.6 | – | – |
| CCN(CC)CC(C)(C)C/N=C1\CC(c2ccc(Cl)cc2Cl)Cc2nc3ccc(Cl)cc3c(O)c21 (stereo unspecified) | – | 5 | – | – | – | – | – | 5 | 4 | 5 | – | 5 | – | 12.7 | 13.7 | 3 | – |
